Laboratory results as given in ChEMBL document CHEMBL2040785, “Regioselective synthesis and antimicrobial studies of ester linked 1,4-disubstituted 1,2,3-bistriazoles” (2012).
Converted amounts (≈) assume the structure as drawn.

What was measured:
Format in all cases: functional
Escherichia coli = assay: Antibacterial activity against Escherichia coli MTCC 7443 after 24 hrs by serial dilution method; conditions: MTCC 7443, 24 h
Outline: (§1)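 Tube serial dilution MIC. Compounds held as 100 µg/ml stocks and serially diluted in tubes of 1 ml sterile double strength nutrient broth to 50–3.12 µg/ml. Each tube was inoculated with 100 µL of bacterial suspension in sterile saline. Incubation at 37 ± 1 °C for 24 h. Norfloxacin was the reference drug and DMSO the solvent control.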

Bacillus subtilis = assay: Antibacterial activity against Bacillus subtilis MTCC 441 after 24 hrs by serial dilution method; conditions: MTCC 441, 24 h; outline: as §1
Candida albicans = assay: Antifungal activity against Candida albicans MTCC 183 after 48 hrs by serial dilution method; conditions: MTCC 183, 48 h
Outline: (§2)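 Tube serial dilution MIC in Sabouraud dextrose broth. Stocks of 100 µg/ml were diluted in 1 ml sterile medium to 50–3.12 µg/ml, and each tube was inoculated with 100 µL of fungal suspension in sterile saline. Incubation at 25 ± 1 °C, 48 h for C. albicans and 120 h for A. niger. Fluconazole was the reference drug and DMSO the solvent control.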

Aspergillus niger = assay: Antifungal activity against Aspergillus niger MTCC 282 after 120 hrs by serial dilution method; conditions: MTCC 282, 120 h; outline: as §2

| Compound | MIC (Escherichia coli) | MIC (Bacillus subtilis) | MIC (Candida albicans) | MIC (Aspergillus niger) |
| --- | --- | --- | --- | --- |
| O=C(OCc1cn(CCc2ccccc2)nn1)c1ccc(C(=O)OCc2cn(CCc3ccccc3)nn2)cc1 | 23.3 µM (≈ 12.5 µg/mL) | 23.3 µM (≈ 12.5 µg/mL) | 23.3 µM (≈ 12.5 µg/mL) | 23.3 µM (≈ 12.5 µg/mL) |
| O=C(OCc1cn(Cc2ccccc2)nn1)c1cccc(C(=O)OCc2cn(Cc3ccccc3)nn2)n1 | 12.3 µM (≈ 6.27 µg/mL) | 12.3 µM (≈ 6.27 µg/mL) | 12.3 µM (≈ 6.27 µg/mL) | 24.6 µM (≈ 12.5 µg/mL) |
| O=C(CCC(=O)OCc1cn(CCc2ccccc2)nn1)OCc1cn(CCc2ccccc2)nn1 | 12.8 µM (≈ 6.25 µg/mL) | 25.6 µM (≈ 12.5 µg/mL) | 12.8 µM (≈ 6.25 µg/mL) | 25.6 µM (≈ 12.5 µg/mL) |
| O=C(CC(=O)OCc1cn(Cc2ccccc2)nn1)OCc1cn(Cc2ccccc2)nn1 | 28 µM (≈ 12.5 µg/mL) | 28 µM (≈ 12.5 µg/mL) | 14 µM (≈ 6.25 µg/mL) | 14 µM (≈ 6.25 µg/mL) |
| O=C(CCC(=O)OCc1cn(Cc2ccccc2)nn1)OCc1cn(Cc2ccccc2)nn1 | 27.1 µM (≈ 12.5 µg/mL) | 27.1 µM (≈ 12.5 µg/mL) | 13.5 µM (≈ 6.22 µg/mL) | 27.1 µM (≈ 12.5 µg/mL) |
| CCn1cc(C(=O)O)c(=O)c2cc(F)c(N3CCNCC3)cc21 [NORFLOXACIN] | 9.8 µM (≈ 3.13 µg/mL) | 9.8 µM (≈ 3.13 µg/mL) | – | – |
| O=C(CCCCC(=O)OCc1cn(Cc2ccccc2)nn1)OCc1cn(Cc2ccccc2)nn1 | 12.8 µM (≈ 6.25 µg/mL) | 25.6 µM (≈ 12.5 µg/mL) | 12.8 µM (≈ 6.25 µg/mL) | 12.8 µM (≈ 6.25 µg/mL) |
| O=C(CCCC(=O)OCc1cn(CCc2ccccc2)nn1)OCc1cn(CCc2ccccc2)nn1 | 24.9 µM (≈ 12.5 µg/mL) | 24.9 µM (≈ 12.5 µg/mL) | 24.9 µM (≈ 12.5 µg/mL) | 24.9 µM (≈ 12.5 µg/mL) |
| OC(Cn1cncn1)(Cn1cncn1)c1ccc(F)cc1F [FLUCONAZOLE] | – | – | 10.2 µM (≈ 3.12 µg/mL) | 10.2 µM (≈ 3.12 µg/mL) |
| O=C(CCCCC(=O)OCc1cn(CCc2ccccc2)nn1)OCc1cn(CCc2ccccc2)nn1 | 24.2 µM (≈ 12.5 µg/mL) | 24.2 µM (≈ 12.5 µg/mL) | 12.1 µM (≈ 6.25 µg/mL) | 24.2 µM (≈ 12.5 µg/mL) |
| O=C(OCc1cn(CCc2ccccc2)nn1)c1cccc(C(=O)OCc2cn(CCc3ccccc3)nn2)c1 | 23.3 µM (≈ 12.5 µg/mL) | 23.3 µM (≈ 12.5 µg/mL) | 23.3 µM (≈ 12.5 µg/mL) | 23.3 µM (≈ 12.5 µg/mL) |
| O=C(CC(=O)OCc1cn(CCc2ccccc2)nn1)OCc1cn(CCc2ccccc2)nn1 | 26.3 µM (≈ 12.5 µg/mL) | 26.3 µM (≈ 12.5 µg/mL) | 26.3 µM (≈ 12.5 µg/mL) | 26.3 µM (≈ 12.5 µg/mL) |
| O=C(CCCC(=O)OCc1cn(Cc2ccccc2)nn1)OCc1cn(Cc2ccccc2)nn1 | 26.3 µM (≈ 12.5 µg/mL) | 26.3 µM (≈ 12.5 µg/mL) | 13.5 µM (≈ 6.41 µg/mL) | 26.3 µM (≈ 12.5 µg/mL) |
| O=C(OCc1cn(CCc2ccccc2)nn1)c1cccc(C(=O)OCc2cn(CCc3ccccc3)nn2)n1 | 23.3 µM (≈ 12.5 µg/mL) | 23.3 µM (≈ 12.5 µg/mL) | 23.3 µM (≈ 12.5 µg/mL) | 23.3 µM (≈ 12.5 µg/mL) |
